This passage reports MIC, HC50 and LC50 results from ChEMBL document CHEMBL1156720, “Synthesis and antimicrobial activity of dermaseptin S1 analogues” (Bioorg Med Chem, 2008).

In brackets after ≈: the same amount, converted by molar mass. Square brackets hold non-standard residues; d marks the D form. Peptide text beside a SMILES is read from it. 1Nal = N[C@@H](Cc1cccc2ccccc12)C(=O)O; 2Nal = N[C@@H](Cc1ccc2ccccc2c1)C(=O)O

Series [1] concerns Escherichia coli. The series is described as follows: Antibacterial activity against Escherichia coli HB101 after 24 hrs by microdilution serial twofold assay. The series is classed as functional. The following applies: HB101, 24 h. In outline:
(§1)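 Bacteria grown in static culture at 37 °C in Mueller Hinton broth and diluted to 5 × 10⁵ CFU/mL. Peptides were tested by twofold serial microdilution starting from 100 μg/mL, with peptide-free control wells. The MIC was the lowest concentration with no rise in turbidity after overnight incubation at 37 °C. Values are means of at least two independent experiments run in duplicate.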
For orientation: Dilution methods test growth across graded concentrations, often in twofold steps.

Series [2] relates to Staphylococcus aureus. The series is described as follows: Antibacterial activity against multi drug-resistant Staphylococcus aureus after 24 hrs by microdilution serial twofold assay. The series is classed as functional. In a few lines:
(§2)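 Mueller Hinton Broth cultures grown statically at 37 °C and diluted to 5 × 10⁵ CFU/mL. Twofold serial microdilution from 100 μg/mL peptide, final volume 200 μL, with peptide-free controls. MIC is the lowest concentration with no turbidity increase after overnight incubation at 37 °C. Means come from at least two independent experiments run in duplicate.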

Series [3] has as its system Burkholderia cepacia. The series is described as follows: Antibacterial activity against Burkholderia cepacia 6/06 after 24 hrs by microdilution serial twofold assay. The series is classed as functional. In a few lines:
as §1

Series [4] can be described thus: Toxicity assessed as hemolytic activity in human red blood cells after 30 mins. The series is classed as cell-based, Erythrocyte. Particulars: read-out: HD50. In a few lines:
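Serially diluted peptides were incubated with 10⁸ washed human RBC (100 µL) for 30 min at 37 °C with agitation. After centrifugation at 900g for 10 min, haemoglobin in the supernatant was read at 550 nm. Distilled water gave maximal lysis. HC₅₀ is the mean from at least two independent experiments run in triplicate.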

Series [5] relates to Staphylococcus aureus. The series is described as follows: Antibacterial activity against Staphylococcus aureus ATCC 6538P after 24 hrs by microdilution serial twofold assay. The series is classed as functional.
Series [6] concerns Stenotrophomonas maltophilia. The series is described as follows: Antibacterial activity against Stenotrophomonas maltophilia FC after 24 hrs by microdilution serial twofold assay. The series is classed as functional. In outline: as §1
Series [7] concerns Staphylococcus aureus. The experiment in a line: Antibacterial activity against Staphylococcus aureus Cowan 1 NCTC 8530 after 3 hrs by microdilution serial twofold assay. The series is classed as functional. Particulars: Cowan 1, 3 h, read-out: LD50 (the source's name). In outline: (§3)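 Mueller Hinton Broth static cultures grown at 37 °C and diluted to 5 × 10⁵ CFU/mL. Peptides were tested by twofold serial microdilution starting from 100 μg/mL in a final volume of 200 μL, with peptide-free controls. After 3 h incubation, cultures were serially 10-fold diluted in PBS and plated on Mueller Hinton Agar. Counts were taken after 24 h at 37 °C. Value is the dose giving 50% bacterial lethality.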

Series [8] deals with Escherichia coli. The experiment in a line: Antibacterial activity against Escherichia coli HB101 after 3 hrs by microdilution serial twofold assay. Format: functional. The following applies: HB101, 3 h, read-out: LD50 (the source's name). In a few lines: as §3
Series [9] deals with Pseudomonas aeruginosa. The series is described as follows: Antibacterial activity against Pseudomonas aeruginosa ATCC 15442 after 24 hrs by microdilution serial twofold assay. Format: functional. Particulars: ATCC 15442, 24 h.
Series [10] deals with Bacillus subtilis. The experiment in a line: Antibacterial activity against Bacillus subtilis ATCC 9466 after 24 hrs by microdilution serial twofold assay. Format: functional. Particulars: ATCC 9466, 24 h.
For series [11], the system named is Pseudomonas aeruginosa. The experiment in a line: Antibacterial activity against multi drug-resistant Pseudomonas aeruginosa after 24 hrs by microdilution serial twofold assay. Format: functional. In outline: as §2
The test system of series [12] is Candida albicans. The series is described as follows: Antifungal activity against wild type Candida albicans by broth microdilution method. Format: functional. In a few lines:
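Wild-strain yeast was tested in triplicate by broth microdilution following NCCLS recommendations. The MIC was the lowest peptide concentration with no increase in turbidity after overnight incubation at 37 °C.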

For series [13], the system named is Staphylococcus aureus. The experiment in a line: Antibacterial activity against Staphylococcus aureus Cowan 1 NCTC 8530 after 24 hrs by microdilution serial twofold assay. The series is classed as functional. The following applies: Cowan 1, 24 h. In outline: as §1

Broadly, the MIC is the smallest concentration in the dilution series that meets the test's criterion for growth inhibition. A higher MIC goes with a less susceptible organism. For H-ALHKTMLKKLGTMAL-NH2, the MIC was greater than 44.9 µM in [1]; greater than 45 µM in series [2]; greater than 45 µM in [3]; greater than 45 µM in [5]; greater than 45 µM in [6]; greater than 45 µM in series [9]. Further, the MIC in series [10] is greater than 45 µM; in series [11], greater than 45 µM; in [12] it was greater than 45 µM; in series [13] it was greater than 44.9 µM. Also, in series [4], the HC50 at 0.5 h was greater than 100 µM. The LC50 in [7] and in series [8] was greater than 44900 nM each time.
With `CSCC[C@H](NC(=O)[C@@H](NC(=O)CNC(=O)[C@H](CC(C)C)NC(=O)[C@H](CCCCN)NC(=O)[C@H](CCCCN)NC(=O)[C@H](CC(C)C)NC(=O)[C@H](CCSC)NC(=O)[C@@H](NC(=O)[C@H](CCCCN)NC(=O)[C@H](Cc1ccc2ccccc2c1)NC(=O)[C@H](CC(C)C)NC(=O)[C@H](C)N)[C@@H](C)O)[C@@H](C)O)C(=O)N[C@@H](C)C(=O)N[C@@H](CC(C)C)C(N)=O` (H-AL[2Nal]KTMLKKLGTMAL-NH2), the MIC was 2.8 µM (≈ 4.8 µg/mL) in series [1]; greater than 25 µM in series [2]; 25 µM (≈ 42.9 µg/mL) in series [3]; 2.8 µM (≈ 4.8 µg/mL) in series [5]; 25 µM (≈ 42.9 µg/mL) in [6]; 5.6 µM (≈ 9.61 µg/mL) in series [9]. Further, the minimal inhibitory concentration (MIC) in [10] worked out at 5.6 µM (≈ 9.61 µg/mL); in [11], 11.2 µM (≈ 19.2 µg/mL); in series [12] it was 11.2 µM (≈ 19.2 µg/mL); in series [13], 11.5 µM (≈ 19.7 µg/mL). Besides, in series [4], the HC50 at 0.5 h is greater than 100 µM. Moreover, the LC50 in series [7] amounted to 2500 nM; in series [8], 900 nM.
For `CSCC[C@H](NC(=O)[C@@H](NC(=O)CNC(=O)[C@H](CC(C)C)NC(=O)[C@H](CCCCN)NC(=O)[C@H](CCCCN)NC(=O)[C@H](CC(C)C)NC(=O)[C@H](CCSC)NC(=O)[C@@H](NC(=O)[C@H](CCCCN)NC(=O)[C@H](Cc1cccc2ccccc12)NC(=O)[C@H](CC(C)C)NC(=O)[C@H](C)NC(=O)[C@@H](N)CCCCN)[C@@H](C)O)[C@@H](C)O)C(=O)N[C@@H](C)C(=O)N[C@@H](CC(C)C)C(N)=O` (H-KAL[1Nal]KTMLKKLGTMAL-NH2), the MIC in [1] is 1.2 µM (≈ 2.21 µg/mL); in series [2] it was 21 µM (≈ 38.7 µg/mL); in [3], 42 µM (≈ 77.4 µg/mL); in [5] it was 1.3 µM (≈ 2.4 µg/mL); in [6], 21 µM (≈ 38.7 µg/mL); in series [9] it was 2.6 µM (≈ 4.79 µg/mL). The MIC was 5.2 µM (≈ 9.59 µg/mL) in [10], 10.5 µM (≈ 19.4 µg/mL) in series [11], 10.5 µM (≈ 19.4 µg/mL) in series [12] and 5.1 µM (≈ 9.4 µg/mL) in series [13]. Besides, in series [4], the HC50 at 0.5 h turned out to be 80 µM. For the same compound, the LC50 in series [7] is 800 nM; in series [8], less than 800 nM.
For H-KALWKTMLKKLGTMAL-NH2, the MIC in series [1] is 2.6 µM; in series [2], greater than 42 µM; in [3], 42 µM; in series [5], 2.6 µM; in series [6], 21 µM; in series [9], 5.2 µM. The minimum inhibitory concentration (MIC) in [10] is 21 µM; in [11], 21 µM; in series [12] it was 10.1 µM; in series [13], 20.8 µM. Also, the HC50 at 0.5 h in [4] was greater than 100 µM. The values for the LC50 in series [7] and in series [8] were 2700 nM and less than 800 nM, respectively.
On to H-ALYKTMLKKLGTMAL-NH2, for which the MIC in series [1] is greater than 46.7 µM; in series [2] it was greater than 45 µM; in series [3], greater than 45 µM; in [5], greater than 45 µM; in series [6], greater than 45 µM; in [9], greater than 45 µM. For the same compound, the MIC in series [10] is greater than 45 µM; in [11], greater than 45 µM; in series [12], greater than 45 µM; in series [13], greater than 46.7 µM. In addition, the HC50 at 0.5 h in series [4] is greater than 100 µM. For the same compound, the LC50 in series [7] and in [8] was greater than 46700 nM throughout.
For H-ALFKTMLKKLGTMAL-NH2, the MIC is 23.5 µM in [1]; greater than 46 µM in [2]; greater than 46 µM in [3]; 23 µM in series [5]; greater than 46 µM in series [6]; greater than 46 µM in [9]. Further, the MIC in series [10] was 23 µM; in series [11] it was greater than 46 µM; in series [12], 5.8 µM; in series [13] it was greater than 47.1 µM. The HC50 at 0.5 h in series [4] is greater than 100 µM. Besides, the LC50 stood at 16700 nM in series [7] and 4500 nM in series [8].
